Measurements: ChEMBL document CHEMBL4382211, “Design, synthesis, and X-ray studies of potent HIV-1 protease inhibitors incorporating aminothiochromane and aminotetrahydronaphthalene carboxamide derivatives as the P2 ligands” (Eur J Med Chem, 2018)

What was measured:
[1] = test system: Human immunodeficiency virus 1; assay: Antiviral activity against HIV1 NL4-3 infected in human MT4 cells after 7 days by MTT assay; type: functional, organism-based; conditions: Human immunodeficiency virus 1, NL4-3, MT4, 168 h
Outline: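 MT-4 human T-lymphoid cells were exposed to HIV-1 NL4-3 (subtype B). IC50 values are the mean of at least two experiments.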

MT4 = assay: (§1) Cytotoxicity against human MT4 cells after 7 days by MTT assay; type: cell-based; conditions: mt4, 168 h
[2] = Selectivity index, ratio of CC50 for human MT4 cells to IC50 for HIV1 NL4-3; type: toxicity; conditions: read-out: Ratio CC50/IC50
Outline: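 Antiviral IC50 measured in MT-4 human T-lymphoid cells exposed to HIV-1 NL4-3 (subtype B), with values the mean of at least two experiments. CC50 (cytotoxicity) determined in MT-4 cells, given in μM. Index calculated as CC50 divided by IC50.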

Protease = Protease (Human immunodeficiency virus 1, UniProt Q9YQ12); assay: Inhibition of HIV1 protease using fluorogenic substrate by continuous fluorometric assay
[3] = as §1; type: cell-based; conditions: MT4 cells

Chain of Protease (Q9YQ12 whole entry): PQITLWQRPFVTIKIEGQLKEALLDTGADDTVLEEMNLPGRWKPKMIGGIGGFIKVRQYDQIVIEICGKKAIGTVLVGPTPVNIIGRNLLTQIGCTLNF

Structure (SMILES) | IC50 [1] | CC50 (MT4) | selectivity ratio [2] | Ki (Protease) | CC50 at 168 h [3]
CC(C)(C)NC(=O)[C@@H]1C[C@@H]2CCCC[C@@H]2CN1C[C@@H](O)[C@H](Cc1ccccc1)NC(=O)[C@H](CC(N)=O)NC(=O)c1ccc2ccccc2n1 | 15 nM | – | – | – | –
COc1ccc(S(=O)(=O)N(CC(C)C)C[C@@H](O)[C@H](Cc2ccccc2)NC(=O)c2ccc3c(c2)[C@@H](N)CC[C@@H]3O)cc1 | 232 nM | 35100 nM | 151 | 0.06 nM | –
COc1ccc(S(=O)(=O)N(CC(C)C)C[C@@H](O)[C@H](Cc2ccccc2)NC(=O)c2ccc3c(c2)[C@H](NC(=O)OC(C)(C)C)CCS3(=O)=O)cc1 | 476 nM | – | > 210 | 0.1 nM | > 100000 nM
COc1ccc(S(=O)(=O)N(CC(C)C)C[C@@H](O)[C@H](Cc2ccccc2)NC(=O)c2ccc3c(c2)[C@@H](NC(=O)OC(C)(C)C)CC[C@@H]3O)cc1 | 254 nM | 33300 nM | 131 | 0.14 nM | –
COc1ccc(S(=O)(=O)N(CC(C)C)C[C@@H](O)[C@H](Cc2ccccc2)NC(=O)c2ccc3c(c2)[C@@H](NC(=O)OC(C)(C)C)CCS3(=O)=O)cc1 | 47 nM | – | > 2130 | 0.008 nM | > 100000 nM
COc1ccc(S(=O)(=O)N(CC(C)C)C[C@@H](O)[C@H](Cc2ccccc2)NC(=O)c2ccc3c(c2)[C@@H](N)CC[C@H]3O)cc1 | > 1000 nM | – | – | 17 nM | –
COc1ccc(S(=O)(=O)N(CC(C)C)C[C@@H](O)[C@H](Cc2ccccc2)NC(=O)c2ccc3c(c2)[C@@H](NC(=O)OC(C)(C)C)CC[C@H]3O)cc1 | > 1000 nM | – | – | 0.3 nM | –
COc1ccc(S(=O)(=O)N(CC(C)C)C[C@@H](O)[C@H](Cc2ccccc2)NC(=O)c2ccc3c(c2)[C@@H](NC(=O)OC(C)(C)C)CCS3)cc1 | > 1000 nM | – | – | 0.38 nM | –
COc1ccc(S(=O)(=O)N(CC(C)C)C[C@@H](O)[C@H](Cc2ccccc2)NC(=O)c2ccc3c(c2)[C@H](NC(=O)OC(C)(C)C)CC[C@@H]3O)cc1 | > 1000 nM | – | – | 1.63 nM | –
COc1ccc(S(=O)(=O)N(CC(C)C)C[C@@H](O)[C@H](Cc2ccccc2)NC(=O)c2ccc3c(c2)[C@H](NC(=O)OC(C)(C)C)CCS3)cc1 | > 1000 nM | – | – | 26.7 nM | –
COc1ccc(S(=O)(=O)N(CC(C)C)C[C@@H](O)[C@H](Cc2ccccc2)NC(=O)c2ccc3c(c2)[C@H](N)CC[C@@H]3O)cc1 | > 1000 nM | – | – | 1.1 nM | –
COc1ccc(S(=O)(=O)N(CC(C)C)C[C@@H](O)[C@H](Cc2ccccc2)NC(=O)c2ccc3c(c2)[C@@H](N)CCS3(=O)=O)cc1 | > 1000 nM | – | – | 15.8 nM | –
COc1ccc(S(=O)(=O)N(CC(C)C)C[C@@H](O)[C@H](Cc2ccccc2)NC(=O)c2ccc3c(c2)[C@H](N)CCS3(=O)=O)cc1 | > 1000 nM | – | – | 18 nM | –
